In ChEMBL document CHEMBL4837191, “Prenylated Coumaric Acids from Artemisia scoparia Beneficially Modulate Adipogenesis” (J Nat Prod, 2021):
Calls of active or inactive are those of the source. The calls are words filed in the database; no cut-off is given here.

Assays:
Assay type in all cases: functional, cell-based
3T3-L1 [1] = assay: Induction of adipogenic differentiation in mouse 3T3-L1 cells assessed as increase in PPARgamma mRNA expression by RT-PCR analysis; settings: dose 2.5-25 µM
Summary of the method: (§1)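 3T3-L1 preadipocytes induced 2 days post-confluence with half-strength MDI (IBMX, DEX, insulin in high-glucose DMEM + 10% FBS); compound (2.5, 10, 25 µM, DMSO 1,000× stocks) added at induction and at day-3 feeding (DMEM + 10% FBS, 0.43 µM insulin). RNA harvested 4 days post-MDI; reverse-transcription qPCR, normalized to Nono; compared with DMSO controls.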

3T3-L1 [2] = assay: Induction of adipogenic differentiation in mouse 3T3-L1 cells assessed as increase in FABP4 mRNA expression by RT-PCR analysis; settings: dose 2.5-25 µM; summary of the method: as §1
3T3-L1 [3] = assay: Inhibition of TNF-alpha induced lipolysis in mouse 3T3-L1 adipocytes assessed as reduction in glycerol release at 2.5 to 25 uM measured after 4 hrs by glycerol reagent based assay; settings: dose 2.5-25 µM
Summary of the method: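 Mature 3T3-L1 adipocytes (full MDI: 0.5 mM IBMX, 1 µM DEX, 1.72 µM insulin), refed day 6, then compound (2.5, 10, 25 µM) or DMSO for 3 days. Overnight 0.75 nM TNFα (or BSA/PBS vehicle), then 4 h in low-glucose DMEM + 2% BSA with TNFα. Medium glycerol by Free Glycerol Reagent, normalized to BCA lysate protein.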

3T3-L1 [4] = assay: Induction of adipogenic differentiation in mouse 3T3-L1 cells assessed as increase in AdipoQ mRNA expression by RT-PCR analysis; settings: dose 2.5-25 µM; summary of the method: as §1
3T3-L1 [5] = assay: Induction of adipogenic differentiation in mouse 3T3-L1 cells at 2.5 to 25 uM measured after 4 days by Oil Red O staining; settings: dose 2.5-25 µM, time 4.0 day

Row | SMILES | Activity (3T3-L1 [1]) | Activity (3T3-L1 [2]) | inhibition (3T3-L1 [3]) | Activity (3T3-L1 [4]) | Activity (3T3-L1 [5])
1 | CC(=O)OC/C(C)=C\Cc1cc(/C=C\C(=O)O)cc(C/C=C(/C)CO)c1O | Active | Active | Active | Active | Active
2 | CC(C)=CCc1cc(/C=C/C(=O)O)cc(C/C=C(\C)CO)c1O | Active | Active | inactive | Active | Active
3 | CC(=O)OC/C(C)=C\Cc1cc(/C=C/C(=O)O)cc(C/C=C(/C)CO)c1O | Active | Active | Active | Active | Active
4 | CC(C)=CCc1cc(/C=C/C(=O)O)cc(C/C=C(/C)CO)c1O | – | – | inactive | – | Active
